Bioassay records: PubChem, several laboratories
Hits are enriched below; roughly 2.6% of the tested compounds scored in any of these assays.
NPY-Y2 antag – blocks the human neuropeptide Y Y2 receptor; NPY-Y2 expressing cells, antagonist mode; inhibition, % at 2.7 µM; 140,000 tested, 0.99% active; AID 793; in the data active = inhibition above about 17%;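 note: 0% = vehicle with agonist challenge and 100% = reference antagonist with challenge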
NPY-Y2 PAM-ag – human NPY-Y2 potentiation or agonism, primary screen | cells expressing NPY-Y2, potentiator/agonist read-out | 220,000 tested, 0.45% active | P49146 | AID 1359 | activation, % at 3.6 µM; in the data active = activation above about 27%;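 note: cells stimulated with NPY near EC25 plus isoproterenol at EC100; 0% = vehicle plus submaximal agonist and 100% = vehicle plus saturating agonist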
NPY-Y1 antag – NPY-Y1 (human) receptor antagonism. HEK293-CNG Y1 cells, membrane potential fluorescence; NPY at EC95, then isoproterenol. inhibition, % at 3.6 µM. 200,000 tested, 1% active. P25929;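 active = inhibition above the campaign mean inhibition of all tested compounds plus 3 SD, cut at about 20% in these data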;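 note: 0% = DMSO wells given NPY plus isoproterenol and 100% = isoproterenol alone without NPY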
Target sequence (P25929 whole entry, looked up): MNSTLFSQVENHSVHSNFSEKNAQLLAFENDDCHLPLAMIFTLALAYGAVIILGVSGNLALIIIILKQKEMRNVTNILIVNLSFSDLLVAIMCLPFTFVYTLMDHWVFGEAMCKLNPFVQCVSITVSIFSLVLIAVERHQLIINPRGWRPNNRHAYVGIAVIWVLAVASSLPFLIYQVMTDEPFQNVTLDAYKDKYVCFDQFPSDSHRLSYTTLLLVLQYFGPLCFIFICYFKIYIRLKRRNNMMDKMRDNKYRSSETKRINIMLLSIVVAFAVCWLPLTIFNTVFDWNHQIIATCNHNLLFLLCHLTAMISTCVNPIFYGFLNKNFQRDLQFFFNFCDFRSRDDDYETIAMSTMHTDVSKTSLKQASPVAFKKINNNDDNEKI
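material = HEK293 cells with Y1 receptor plus CNG channel | also added = NPY 25 nM then isoproterenol 1 µM plus Ro 20-1724 25 µM | schedule = dye 3 h, compound 60 min room temperature, stimulation 45 min | measured by = membrane potential fluorescence | benchmarks = high control isoproterenol alone, low control NPY with isoproterenol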
MT stabilizer – stabilizes microtubules in HeLa cells. HeLa tubulin immunostaining HCS, 24 h; share of cells brighter than vehicle mean+2SD. % tubulin-high responders, % at 10 µM. 200,000 tested, 0.83% active. AID 2205;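 active = plate Z-score above 3 for both tubulin-high and condensed-nucleus cell shares, with cell loss under 80%, at 10 µM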;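 note: anti alpha tubulin signal scored within the nucleus-defined area of each cell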
NPY1 pot ag – potentiators or agonists of human neuropeptide Y receptor Y1. NPY-Y1 expressing cells, potentiator/agonist activation. activation, % at 3.6 µM. 220,000 tested, 0.37% active. AID 1304; in the data active = activation above about 33%, passing the limit was not always enough;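 note: cells stimulated with NPY at EC10 then isoproterenol at EC100; 0% = low agonist plus stimulus and 100% = saturating agonist plus stimulus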
bCat nuc transl – beta-catenin nuclear translocation modulation. nuclear translocation activity, % at 5 µM. HeLa beta-catenin nuclear translocation, immunofluorescence imaging. 190,000 tested, 0.3% active. AID 1665;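 active = nuclear translocation activity above 50% at 5 µM, with a well cell count of 50 or more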;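 note: per-cell ratio of nuclear to cytoplasmic median beta-catenin stain intensity; plate controls were DMSO negative control for no effect and GSK-3 inhibitor IX positive control for full effect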
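Technique: fluorescence imaging of beta-catenin antibody stain plus DAPI / Material: human HeLa cell line / Incubation: compound treatment 24 h, 37°C, 5% CO2 / Read-out basis: % activation of per-cell nuclear versus cytoplasmic median beta-catenin signal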
* = called active by the depositor; . = no result shown.

SMILES	NPY-Y2 antag	NPY-Y2 PAM-ag	NPY-Y1 antag	MT stabilizer	NPY1 pot ag	bCat nuc transl
COc1cccc(C(=O)c2c[nH]c(C(=O)NCCCN3CCOCC3)c2)c1	.	-2	-2	2	-5	-1
COc1ccccc1N1CCN(c2nc(C)nc3c2oc2ccccc23)CC1	20*	-21	32*	20*	-31	81*
COC(=O)c1ccc(C)c(NS(=O)(=O)c2ccc(C)c([N+](=O)[O-])c2)c1	8	-9	7	3	-24	-3
COC(=O)c1cc(C)ccc1OCc1ccc([N+](=O)[O-])cc1	.	-33	.	.	1	-1
CC(=O)c1c(C)nc2ccc(Br)cc2c1-c1ccccc1	.	-11	22*	1	-13	-2
Cc1ccc(-c2csc3ncnc(Sc4nnc(CN5CCCCCC5=O)o4)c23)cc1	4	8	-1	19*	-16	0
COc1cc(OC)c(NC(=O)c2c(-c3ccccc3)noc2C)cc1Cl	2	4	4	3	8	-4
COCCn1nnnc1CN1CCC(Cc2ccccc2)CC1	14	-8	-5	3	-10	-4
CN1COc2ccc3ccccc3c2C1	.	9	0	2	4	-1
COc1ccc(NC(=O)CN(c2ccc([N+](=O)[O-])cc2)S(=O)(=O)c2ccccc2)cc1	3	10	4	14*	13	3
O=C1/C(=C/c2cccc([N+](=O)[O-])c2)CCc2ccccc21	3	-10	0	3	-22	-1
O=C(CN1C(=O)C(=O)N(Cc2ccccc2)C1=O)Nc1ccc(F)c(Cl)c1	.	0	5	6	-14	-4
O=C(N/N=C/c1ccc(-c2ccccc2Cl)o1)c1ccccc1	.	-8	9	32*	-10	.
COc1ccc2cc(/C(C)=N/NC(=O)c3cc(-c4cccnc4)nc4ccccc34)ccc2c1	4	10	-3	3	5	0
COn1c(-c2ccccc2)nc2ccc(Cl)cc21	3	-18	7	3	-20	0
COc1ccc(NC(=O)CN2CCN(S(=O)(=O)c3ccc(Cl)cc3)CC2)cc1Cl	-1	17	6	3	8	-1
N#C/C(=C\c1ccc(Cl)c([N+](=O)[O-])c1)c1ccccn1	.	-2	-1	66	-5	80*
CCOc1ccc(NC(=O)c2cc3c(C)nc4ccccc4c3o2)cc1	3	-3	4	17*	0	126*
O=C(COC(=O)CSc1cccc2cccc(Cl)c12)Nc1ncc(C(F)(F)F)cc1Cl	14	-21	2	5	-44	1
Nn1c(SC/C=C/c2ccccc2)nnc1-c1cccnc1	3	-12	1	5	3	-3
N#Cc1c(-c2ccccc2Cl)cc(-c2ccccc2)[nH]c1=S	.	4	13	11	1	1
CN(c1ccccc1C(=O)NC1CCCCC1)S(=O)(=O)c1ccccc1	.	-17	20*	2	-5	0
COc1ccc(-c2noc(C(=O)NCc3ccccc3Cl)n2)cc1OC	.	-6	25*	2	-10	2
O=S(=O)(c1cccc(F)c1)N1CCCN(c2ccc(C(F)(F)F)cn2)CC1	.	1	.	.	0	1
CC(=NCCN1CCN(C(C)=C2C(=O)c3ccccc3C2=O)CC1)C1=C(O)CC(C)(C)CC1=O	2	-3	8	3	-16	.
SMILES	NPY-Y2 antag	NPY-Y2 PAM-ag	NPY-Y1 antag	MT stabilizer	NPY1 pot ag	bCat nuc transl
C=CCc1ccccc1OCC(O)CNC(C)C (centres undefined)	4	103*	-13	4	116*	.
COc1ccc(-c2nnc(SCC(=O)Nc3sc4c(c3C#N)CCCC4)n2-c2ccccc2)cc1	6	-13	-2	20*	-11	1
O=C(NCc1ccc(Cl)cc1)c1ccc2nc[nH]c2c1	3	22	3	2	7	-3
O=C(Nc1ccc(Cl)cn1)c1ccccc1[N+](=O)[O-]	.	5	11	23*	1	1
O=S(=O)(c1ccc(Nc2ccc(-c3ccc4c(c3)OCCO4)nn2)cc1)N1CCCC1	2	3	-2	12*	11	.
CC1CCC(C(C)C)C(OC(=O)Cn2c(-c3ccc(F)cc3)[n+](C)c3ccccc32)C1 (centres undefined)	46*	-11	61*	2	-47	.
